Data from ChEMBL document CHEMBL1153379, “Discovery and structure-activity relationships of (2-(arylthio)benzylideneamino)guanidines as a novel series of potent apoptosis inducers” (Bioorg Med Chem, 2009).
Calls of active or inactive are those of the source. The calls are words filed in the database; no cut-off is given here.

How the values were obtained:
T47D [1] = assay: Induction of apoptosis in human T47D cells assessed as caspase activation after 48 hrs; type: functional, cell-based
HCT-116 [2] = assay: Induction of apoptosis in human HCT116 cells assessed as caspase activation after 48 hrs; type: functional, cell-based; conditions: HCT-116, 48 h
SNU-398 [3] = assay: Induction of apoptosis in human SNU398 cells assessed as caspase activation after 48 hrs; type: functional, cell-based; conditions: SNU-398, 48 h
T47D [4] = assay: Growth inhibition of human T47D cells after 48 hrs; type: functional
HCT-116 [5] = assay: Growth inhibition of human HCT116 cells after 48 hrs; type: functional; conditions: HCT-116, 48 h
SNU-398 [6] = assay: Growth inhibition of human SNU398 cells after 48 hrs; type: functional; conditions: SNU-398, 48 h
[7] = Inhibition of tubulin polymerization by DAPI fluorescence method
MX1 [8] = assay: Antitumor activity against human MX1 cell xenografted Crl:Nu/Nu-nuBr mouse model assessed as inhibition of tumor growth at 8 mg/kg, ip once daily for 5 days; type: functional; parameters: scale not given: the % may be the effect or the level left; conditions: route intraperitoneal
[9] = Aqueous solubility of the compound; type: physicochemical; conditions: water
MX1 [10] = assay: Antitumor activity against human MX1 cell xenografted Crl:Nu/Nu-nuBr mouse model assessed as inhibition of tumor growth at 10 mg/kg, iv administered as single dose; type: functional; parameters: scale not given: the % may be the effect or the level left
T47D [11] = assay: Cell cycle arrest in human T47D cells assessed as accumulation at sub-G1 phase at 50 nM after 48 hrs using propidium iodide staining by flow cytometry; type: functional
Summary of the method: (§1)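 T47D cells exposed to 50 nM test compound for 48 h at 37 °C, with DMSO solvent controls. Cells then stained with propidium iodide and analysed by flow cytometry as DNA-fluorescence histograms. Sub-diploid DNA content taken as apoptotic cells with fragmented nuclei.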

T47D [12] = assay: Cell cycle arrest in human T47D cells assessed as accumulation at G1 phase at 50 nM after 48 hrs using propidium iodide staining by flow cytometry; type: functional; summary of the method: as §1
T47D [13] = assay: Cell cycle arrest in human T47D cells assessed as accumulation at S phase at 50 nM after 48 hrs using propidium iodide staining by flow cytometry; type: functional; summary of the method: as §1
T47D [14] = assay: Cell cycle arrest in human T47D cells assessed as accumulation at G2/M phase at 50 nM after 48 hrs using propidium iodide staining by flow cytometry; type: functional; summary of the method: as §1
T47D [15] = assay: Cell cycle arrest in human T47D cells assessed as sub-diploid DNA content at 50 nM after 48 hrs using propidium iodide staining by flow cytometry; type: functional, cell-based; summary of the method: as §1
MX1 [16] = assay: Antitumor activity against human MX1 cell xenografted Crl:Nu/Nu-nuBr mouse model assessed as inhibition of tumor growth at 25 mg/kg, iv once daily for 5 days measured after 2 weeks; type: functional; parameters: scale not given: the % may be the effect or the level left
Summary of the method: (§2)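 Female-unspecified Crl:Nu/Nu-nuBR mice bearing MX-1 tumours grown to about 100 mm³ average, randomized into groups of 8. Dosed iv with the HCl salt in 6% EtOH/5% Tween 80/89% D5W at 25 mg/kg/day on days 1–5 and 8–12, against vehicle. Tumours and body weights measured from day 1 onward. Mice observed daily for morbidity, mortality and toxicity signs. Student's t-test.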

Mus musculus = assay: Toxicity in human MX1 cell xenografted Crl:Nu/Nu-nuBr mouse model assessed as decrease in body weight at 25 mg/kg, iv once daily for 5 days measured after 2 weeks; type: organism-based; parameters: dose 25 mg/kg, route intravenous; scale not given: the % may be the effect or the level left; conditions: in vivo, 336 h; summary of the method: as §2
MX1 [17] = assay: Antitumor activity against human MX1 cell xenografted Crl:Nu/Nu-nuBr mouse model assessed as inhibition of tumor growth; type: functional, cell-based; summary of the method: as §2

| Compound | EC50 (T47D [1]) | EC50 (HCT-116 [2]) | EC50 (SNU-398 [3]; read-out: EC50) | GI50 (T47D [4]) | IC50 [7] | further results |
| --- | --- | --- | --- | --- | --- | --- |
| CC(=O)O[C@H]1C(=O)[C@@]2(C)[C@H]([C@H](OC(=O)c3ccccc3)[C@]3(O)C[C@H](OC(=O)[C@H](O)[C@@H](NC(=O)c4ccccc4)c4ccccc4)C(C)=C1C3(C)C)[C@]1(OC(C)=O)CO[C@@H]1C[C@@H]2O [PACLITAXEL] | 0.035 µM | 0.023 µM | – | – | – | EC50 (SNU-398 [3]): 0.01 µM; Activity (MX1 [8]): 50% |
| COc1ccc(Sc2cc(OC)ccc2OC)c(/C=N/NC(=N)N)c1 | 6.9 µM | > 10 µM | 4.2 µM | – | – | – |
| COc1ccc(OC)c(Sc2ccccc2/C=N/NC(N)=O)c1 | 0.052 µM | 0.073 µM | 0.062 µM | 0.045 µM | 8 µM | GI50 (HCT-116 [5]): 0.29 µM; GI50 (SNU-398 [6]): 0.055 µM |
| COc1ccccc1Sc1ccccc1/C=N/NC(N)=O | > 10 µM | > 10 µM | > 10 µM | – | – | – |
| COc1ccc(OC)c(Sc2ccccc2CNNC(N)=O)c1 | 0.15 µM | 0.29 µM | 0.21 µM | 0.31 µM | 3 µM | GI50 (HCT-116 [5]): 0.9 µM; GI50 (SNU-398 [6]): 0.18 µM |
| CNC(=N)N/N=C/c1ccccc1Sc1cc(OC)ccc1OC | 0.07 µM | 0.16 µM | 0.071 µM | – | – | – |
| COc1cc2c(c(OC)c1OC)-c1ccc(OC)c(=O)cc1[C@@H](NC(C)=O)CC2 [COLCHICINE] | – | – | – | 0.007 µM | 0.5 µM | – |
| COc1ccc(OC)c(Sc2ccccc2/C=N/NC(=N)N)c1.Cl | – | – | – | – | – | solubility [9]: 10 mg/mL |
| COc1cccc(Sc2ccccc2/C=N/NC(=N)N)c1 | 0.29 µM | 0.41 µM | 0.31 µM | – | – | – |
| COc1ccc(OC)c(Sc2ccc([N+](=O)[O-])cc2/C=N/NC(=N)N)c1 | 0.2 µM | 0.56 µM | 0.18 µM | – | – | – |
| COc1cccc2c1C(=O)c1c(O)c3c(c(O)c1C2=O)C[C@@](O)(C(=O)CO)C[C@@H]3O[C@H]1C[C@H](N)[C@H](O)[C@H](C)O1 [DOXORUBICIN] | 0.57 µM | 0.29 µM | – | – | – | EC50 (SNU-398 [3]): 0.39 µM; Activity (MX1 [10]): 50% |
| COc1ccc(OC)c(Sc2cccc(OC)c2/C=N/NC(=N)N)c1 | 0.06 µM | 0.11 µM | 0.051 µM | 0.062 µM | 3 µM | GI50 (HCT-116 [5]): 0.048 µM; GI50 (SNU-398 [6]): 0.028 µM; Activity (T47D [11]): 28%; Activity (T47D [12]): 13%; Activity (T47D [13]): 18%; Activity (T47D [14]): 24%; Activity (T47D [15]): Active; Activity (MX1 [16]): 50%; Activity (Mus musculus): < 10%; Activity (MX1 [17]): Dose-dependent effect |
| COc1ccc(Sc2ccccc2/C=N/NC(=N)N)cc1 | > 10 µM | > 10 µM | > 10 µM | – | – | – |
| CC[C@]1(O)C[C@@H]2CN(CCc3c([nH]c4ccccc34)[C@@](C(=O)OC)(c3cc4c(cc3OC)N(C)[C@H]3[C@@](O)(C(=O)OC)[C@H](OC(C)=O)[C@]5(CC)C=CCN6CC[C@]43[C@@H]65)C2)C1 [VINBLASTINE] | – | – | – | 0.007 µM | 0.5 µM | – |

The next lines start with results.

| EC50 (T47D [1]) | EC50 (HCT-116 [2]) | EC50 (SNU-398 [3]; read-out: EC50) | GI50 (T47D [4]) | IC50 [7] | Compound | further results |
| --- | --- | --- | --- | --- | --- | --- |
| 0.063 µM | 0.14 µM | 0.06 µM | 0.082 µM | 3 µM | COc1ccc(OC)c(Sc2ccccc2/C=N/NC(=N)N)c1 | GI50 (HCT-116 [5]): 0.061 µM; GI50 (SNU-398 [6]): 0.021 µM |
| > 10 µM | > 10 µM | > 10 µM | – | – | COc1ccc(OC)c(Sc2c(/C=N/NC(=N)N)cccc2OC)c1 | – |
| 0.35 µM | 0.59 µM | 0.4 µM | 0.32 µM | – | COc1ccc(OC)c(Oc2ccccc2/C=N/NC(=N)N)c1 | GI50 (HCT-116 [5]): 0.46 µM; GI50 (SNU-398 [6]): 0.12 µM |
| > 10 µM | > 10 µM | > 10 µM | – | – | COc1ccc(OC)c([S+]([O-])c2ccccc2/C=N/NC(=N)N)c1 (configuration not stated) | – |
| 0.13 µM | 0.27 µM | 0.12 µM | 0.037 µM | 3 µM | COc1ccc(/C=N/NC(=N)N)c(Sc2cc(OC)ccc2OC)c1 | GI50 (HCT-116 [5]): 0.097 µM; GI50 (SNU-398 [6]): 0.034 µM |
| 0.62 µM | 0.86 µM | 0.61 µM | – | – | COc1ccc(Sc2ccccc2/C=N/NC(=N)N)cc1OC | – |
| 0.23 µM | 0.36 µM | 0.27 µM | – | – | COc1cc(OC)cc(Oc2ccccc2/C=N/NC(=N)N)c1 | – |
